# Measured values reported in ChEMBL document CHEMBL1153087, “Synthesis of 4-thiophen-2'-yl-1,4-dihydropyridines as potentiators of the CFTR chloride channel” (Bioorg Med Chem, 2009).
# Active and inactive are the calls of the source. The calls are words filed in the database; no cut-off is given here.
# Tests used:
# Format in all cases: cell-based
# [1] = Binding affinity to CFTR deltaF508 mutant expressed in FRT cells coexpressing halide sensitive YFP-H148Q/I152L mutant protein by iodide influx assay
# In short: (§1)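 FRT cells stably co-expressing ΔF508-CFTR and YFP-H148Q/I152L, held 20–24 h at 27 °C and assayed 48 h after plating. PBS wash, then 30 min with forskolin plus compound. 14-s YFP read (ex 500, em 535 nm) around iodide injection (100 mM final). Initial slope dF/dt extrapolated by exponential fit of final 10 s. Dose–response Hill fit gave apparent Kd and maximal effect.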
# FRT = experiment: Potentiation of CFTR deltaF508 mutant expressed in FRT cells coexpressing halide sensitive YFP-H148Q/I152L mutant protein assessed as channel activation by iodide influx assay; in short: as §1
# [2] = target: Voltage-gated L-type calcium channel (Rattus norvegicus, UniProt P22002+Q02485+P27732); experiment: Inhibition of L-VDCC in rat H9C2 cells assessed as effect on calcium level by Fluo-4 fluorescence assay
SMILES,Kd [1] [µM],Activity (FRT),inhibition (INH) [2],pKd [1]
COC(=O)C1=C(C)NC(C)=C(C(=O)OC)C1c1ccc([N+](=O)[O-])s1,8.3,Active,–,–
COC(=O)C1=C(C)NC(C)=C(C(=O)OC)C1c1ccc(C)o1,6,Active,Not Active,5.22
CC1=C(C(=O)OCc2ccccc2)C(c2ccc([N+](=O)[O-])s2)C(C(=O)OCc2ccccc2)=C(C)N1,13.1,–,–,4.88
CCOC(=O)C1=C(C)NC(C)=C(C(=O)OCC)C1c1sccc1C,5.7,–,–,5.24
CCOC(=O)C1=C(C)NC(C)=C(C(=O)OCc2ccccc2)C1c1sccc1SCC(=O)OC (stereo unspecified),0.3,–,Active,6.52
C=CCOC(=O)C1=C(C)NC(C)=C(C(=O)OCC=C)C1c1sccc1SCC(=O)OC,1.3,Active,–,5.89
COC(=O)C1=C(C)NC(C)=C(C(=O)OC)C1c1ccc(C)s1,6,Active,Not Active,5.22
C=CCOC(=O)C1=C(C)NC(C)=C(C(=O)OCC)C1c1sccc1SCC(=O)OC (stereo unspecified),1.9,–,Active,5.72
COC(=O)CSc1ccsc1C1C(C(=O)OCc2ccccc2)=C(C)NC(C)=C1C(=O)OCc1ccccc1,0.3,Active,–,–
COC(=O)C1=C(C)NC(C)=C(C(=O)OC)C1c1sccc1C,3.1,inactive,–,5.51
COC(=O)C1=C(C)NC(C)=C(C(=O)OC)C1c1cccs1,9.5,–,Not Active,5.02
CCOC(=O)C1=C(C)NC(C)=C(C(=O)OCc2ccccc2)C1c1sccc1C (stereo unspecified),0.5,–,Active,6.3
C=CCOC(=O)C1=C(C)NC(C)=C(C(=O)OCC=C)C1c1sccc1C,1,Active,–,6
C=CCOC(=O)C1=C(C)NC(C)=C(C(=O)OCC=C)C1c1ccc([N+](=O)[O-])s1,3.8,–,–,–
C=CCOC(=O)C1=C(C)NC(C)=C(C(=O)OCC=C)C1c1cc(-c2ccccc2)cs1,1.5,Active,–,5.82
CC1=C(C(=O)OCc2ccccc2)C(c2cc(-c3ccccc3)cs2)C(C(=O)OCc2ccccc2)=C(C)N1,16.5,Active,–,4.8
O=c1c(-c2ccc(O)cc2)coc2cc(O)cc(O)c12 [GENISTEIN],16.7,–,–,–
CC1=C(C(=O)OCc2ccccc2)C(c2sccc2C)C(C(=O)OCc2ccccc2)=C(C)N1,0.7,Active,–,6.15
C=CCOC(=O)C1=C(C)NC(C)=C(C(=O)OCC)C1c1sccc1C (stereo unspecified),0.3,–,Active,6.52
